Reference: publication PMC7359852 (ACS Infectious Diseases, 2020)
Like-named read-outs stand apart in the source and are kept apart here.

Legend:
[1] = tested on: adult S. mansoni; experiment: Viability of adult S. mansoni worms in vitro, microscopic viability score; type: cell-based, Schistosoma mansoni; conditions: for adult (%) 0.1 μM: Table 1, 0.1 μM; for adult (%) 0.1 μM / adult (%) 1 μM: effect on adult worms after 72 h; for adult (%) 1 μM: Table 1, 1 μM; for IC50: Table 1, adult worms after 72 h
Method in brief: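 Adult worms were picked from the hepatic portal and mesenteric veins of mice infected 49 days earlier with 100 cercariae. They were washed in PBS pH 7.4 and held in RPMI 1640 with 5% heat-inactivated FCS and antibiotics at 37 °C, 5% CO2. Worms were exposed to test compound for 72 h, with medium plus 1% DMSO as control. Motility, viability and morphology were scored daily by microscopy at 80×. IC50 used a 3-fold dilution series starting at 1 μM and was computed from the scores.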

[2] = tested on: S. mansoni; conditions: cited from earlier work
[3] = tested on: S. mansoni; conditions: cited from earlier work; remark: listed apart in the source
[4] = tested on: S. mansoni; experiment: In vivo study in mice harboring a chronic S. mansoni infection; conditions: single oral dose 10 mg/kg
Method in brief: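 Female NMRI mice (3 weeks old, ca. 20–22 g) were infected subcutaneously with about 100 S. mansoni cercariae. At day 49 post-infection (adult infection), groups of four received a single oral 10 mg/kg dose of test compound; untreated mice served as controls. Mice were euthanised with CO2 21 days after treatment. Worms were picked, sexed and counted, and worm burden reduction was calculated.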

[5] = tested on: adult S. mansoni; conditions: read-out: IC50 against adult S. mansoni; cited from earlier work
[6] = tested on: S. mansoni NTS; conditions: read-out: IC50 against NTS; cited from earlier work

Row | SMILES | adult (%) 0.1 μM [1] [%] | adult (%) 1 μM [1] [%] | IC50 [1] [nM] | IC50 ([1]; Schistosoma mansoni, 72 h) [nM] | further results
1 | C[C@@H]1C[C@H](O)[C@]2(O)O[C@@H]3C[C@@]4(C)[C@@H](CC[C@@H]5[C@@H]4CC[C@]4(C)[C@@H](C6=CC(=O)OC6)CC[C@]54O)C[C@H]3O[C@@H]2O1 [5f, Gomphoside] | 24.4 | 94 | 196 |  | 
2 | CC(=O)S[C@@H]1CC2=CC(=O)CC[C@]2(C)[C@H]2CC[C@@]3(C)[C@@H](CC[C@@]34CCC(=O)O4)[C@H]12 [spironolactone] |  |  |  |  | in vitro activity against S. mansoni [2]: 7.2 µM; in vivo activity [3]: moderate
3 | C[C@@H]1C[C@@]2(NCCS2)[C@]2(O)O[C@@H]3C[C@@]4(C=O)[C@@H](CC[C@@H]5[C@@H]4CC[C@]4(C)[C@@H](C6=CC(=O)OC6)CC[C@]54O)C[C@H]3O[C@@H]2O1 [5aa, Voruscharin] | 31.3 | 98 | 137 |  | 
4 | C[C@@H]1C[C@H](O)[C@]2(O)O[C@@H]3C[C@@]4(C=O)[C@@H](CC[C@@H]5[C@@H]4CC[C@]4(C)[C@@H](C6=CC(=O)OC6)CC[C@]54O)C[C@H]3O[C@@H]2O1 [5a, Calotropin] | 22.9 | 97 |  | 371 | 
5 | C[C@@H]1C[C@@]2(N=CCS2)[C@]2(O)O[C@@H]3C[C@@]4(C=O)[C@@H](CC[C@@H]5[C@@H]4CC[C@]4(C)[C@@H](C6=CC(=O)OC6)CC[C@]54O)C[C@H]3O[C@@H]2O1 [5z, Uscharin] | 51 | 100 |  | 76 | mean number of worms, MV [4]: 27.7 ± 6.5; mean number of worms, females [4]: 13.0 ± 4.6; mean number of worms, liver, alive [4]: 0.7 ± 1.1; mean number of worms, liver, dead [4]: 0 ± 0; mean number of worms, males [4]: 15.3 ± 3.2; mean number of worms, total [4]: 28.3 ± 7.5; total WBR (worm burden reduction) ([4]; chronic infection): 0%
6 | O=C(C1CCCCC1)N1CC(=O)N2CCc3ccccc3C2C1 (centres unmarked) [praziquantel] |  |  |  |  | IC50 [5]: 100 nM; IC50 [6]: 2200 nM
